From ChEMBL document CHEMBL1137365, “1,4,5,6-tetrahydropyrrolo[3,4-c]pyrazoles: identification of a potent Aurora kinase inhibitor with a favorable antitumor kinase inhibition profile” (J Med Chem, 2006)
pEC50, pIC50: −log10 of the molar value. Active and inactive are the calls of the source. The calls are words filed in the database; no cut-off is given here.

Tests used:
HCT-116 [1] = test: Cell cycle arrest in HCT116 cells by accumulation at G2/M phase; type: functional, cell-based; conditions: Homo sapiens
HCT-116 [2] = test: Antiproliferative activity against HCT116 cells; type: functional, cell-based; conditions: Homo sapiens
Method in brief: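 HCT-116 human colon carcinoma cells; proliferation IC50 taken from dose-response curves, reported as the mean of at least three independent determinations.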

Aurora kinase A = biological target: T1, Aurora kinase A (Homo sapiens, UniProt O14965); test: Inhibition of Aurora A kinase
T1 sequence (O14965 whole entry): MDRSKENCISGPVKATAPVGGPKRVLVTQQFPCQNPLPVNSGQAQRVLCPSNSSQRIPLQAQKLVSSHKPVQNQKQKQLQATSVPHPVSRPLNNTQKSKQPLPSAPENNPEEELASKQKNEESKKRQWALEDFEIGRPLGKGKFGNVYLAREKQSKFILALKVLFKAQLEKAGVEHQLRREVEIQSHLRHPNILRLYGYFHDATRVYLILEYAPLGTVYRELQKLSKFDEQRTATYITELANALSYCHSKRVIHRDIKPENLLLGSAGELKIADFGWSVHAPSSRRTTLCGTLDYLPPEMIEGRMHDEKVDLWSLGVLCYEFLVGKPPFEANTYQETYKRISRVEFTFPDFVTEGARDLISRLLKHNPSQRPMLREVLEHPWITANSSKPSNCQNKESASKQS

Aurora kinase B = Aurora kinase B (Homo sapiens, UniProt Q96GD4); test: Inhibition of Aurora B kinase
Method in brief: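 Biochemical Aurora-B kinase inhibition; IC50 reported as the mean of at least three individual determinations.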

[3] = Aqueous solubility at pH 5.5; type: physicochemical
Method in brief: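 Aqueous solubility measured on the hydrochloride salt at pH 5.5.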

HeLa = test: Antiproliferative activity against HeLa cells; type: functional, cell-based; conditions: Homo sapiens
MCF7 = test: Antiproliferative activity against MCF7 cells; type: functional, cell-based; conditions: Homo sapiens
Method in brief: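 IC50 taken from dose-response curves of cell proliferation; each reported value is the mean of three or more independent curves.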

HL-60 [4] = test: Body weight loss of SCID mouse xenografted with HL60 cells at 30 mg/kg, iv after 5 days; type: functional
HL-60 [5] = test: Antitumor activity against HL60 cells xenografted in SCID mouse at 7.5 to 30 mg/kg, iv after 5 days; type: functional; conditions: dose mg/kg 7.5-30
Method in brief: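 SCID mice carrying HL-60 human tumor xenografts. Dosed iv twice daily for 5 days (bid × 5) at 7.5 to 30 mg/kg. Tumor growth inhibition followed over time.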

HCT-116 [6] = test: Inhibition of histone h3 phosphorylation in HCT116 cells by Western blot analysis; type: functional, cell-based; conditions: Homo sapiens
Method in brief: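 HCT-116 cells probed by Western blot for histone H3 phosphorylated at serine 10. α-Tubulin antibody used as the loading control.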

A2780 = test: Antiproliferative activity against A2780 cells; type: functional, cell-based; conditions: Homo sapiens
[7] = biological target: T2, Serine/threonine-protein kinase SULU (Caenorhabditis elegans, UniProt P46549); test: Inhibition of SULU
T2 sequence (P46549 whole entry): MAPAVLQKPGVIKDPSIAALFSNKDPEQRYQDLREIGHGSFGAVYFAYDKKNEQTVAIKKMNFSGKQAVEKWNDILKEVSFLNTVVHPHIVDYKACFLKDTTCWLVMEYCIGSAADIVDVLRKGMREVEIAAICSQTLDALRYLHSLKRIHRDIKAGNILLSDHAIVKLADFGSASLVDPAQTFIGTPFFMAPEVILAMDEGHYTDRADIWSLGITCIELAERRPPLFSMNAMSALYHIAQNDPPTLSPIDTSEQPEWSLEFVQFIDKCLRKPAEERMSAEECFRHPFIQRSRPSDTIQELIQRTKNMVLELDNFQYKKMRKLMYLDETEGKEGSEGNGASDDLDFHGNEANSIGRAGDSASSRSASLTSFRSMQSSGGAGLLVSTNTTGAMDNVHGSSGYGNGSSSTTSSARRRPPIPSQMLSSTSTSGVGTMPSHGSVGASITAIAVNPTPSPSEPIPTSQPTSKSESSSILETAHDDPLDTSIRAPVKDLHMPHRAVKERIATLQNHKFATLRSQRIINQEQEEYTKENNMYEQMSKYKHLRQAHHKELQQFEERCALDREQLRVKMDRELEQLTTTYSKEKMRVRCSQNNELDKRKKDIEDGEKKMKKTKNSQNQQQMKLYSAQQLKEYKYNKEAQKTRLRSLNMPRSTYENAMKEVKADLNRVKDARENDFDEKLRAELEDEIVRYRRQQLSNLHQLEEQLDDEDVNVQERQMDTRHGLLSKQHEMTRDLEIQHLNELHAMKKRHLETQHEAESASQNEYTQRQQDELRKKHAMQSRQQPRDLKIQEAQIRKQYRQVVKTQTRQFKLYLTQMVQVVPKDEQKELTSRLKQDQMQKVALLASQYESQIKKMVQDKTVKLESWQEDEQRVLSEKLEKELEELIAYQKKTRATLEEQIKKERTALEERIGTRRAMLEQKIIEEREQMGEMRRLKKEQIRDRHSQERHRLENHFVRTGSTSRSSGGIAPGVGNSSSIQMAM

[8] = biological target: Serine/threonine-protein kinase NIM1 (Homo sapiens, UniProt Q8IY84); test: Inhibition of NIM1
[9] = Volume of distribution in CD1 mouse at 10 mg/kg, iv; type: ADME, organism-based; set-up: dose 10 mg/kg, route intravenous; conditions: in vivo, read-out: Vss
Method in brief: (§1)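 Plasma levels followed up to 6 h post-dose. Parameters estimated individually for three mice (M1–M3) and reported as mean and SD.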

[10] = biological target: Vascular endothelial growth factor receptor 3 (Homo sapiens, UniProt P35916); test: Inhibition of VEGFR3
[11] = AUC in CD1 mouse at 10 mg/kg, iv; type: ADME, organism-based; set-up: dose 10 mg/kg, route intravenous; conditions: plasma; method in brief: as §1
[12] = biological target: T3, Inhibitor of nuclear factor kappa-B kinase subunit beta (Homo sapiens, UniProt O14920); test: Inhibition of IKK2
T3 sequence (O14920 whole entry): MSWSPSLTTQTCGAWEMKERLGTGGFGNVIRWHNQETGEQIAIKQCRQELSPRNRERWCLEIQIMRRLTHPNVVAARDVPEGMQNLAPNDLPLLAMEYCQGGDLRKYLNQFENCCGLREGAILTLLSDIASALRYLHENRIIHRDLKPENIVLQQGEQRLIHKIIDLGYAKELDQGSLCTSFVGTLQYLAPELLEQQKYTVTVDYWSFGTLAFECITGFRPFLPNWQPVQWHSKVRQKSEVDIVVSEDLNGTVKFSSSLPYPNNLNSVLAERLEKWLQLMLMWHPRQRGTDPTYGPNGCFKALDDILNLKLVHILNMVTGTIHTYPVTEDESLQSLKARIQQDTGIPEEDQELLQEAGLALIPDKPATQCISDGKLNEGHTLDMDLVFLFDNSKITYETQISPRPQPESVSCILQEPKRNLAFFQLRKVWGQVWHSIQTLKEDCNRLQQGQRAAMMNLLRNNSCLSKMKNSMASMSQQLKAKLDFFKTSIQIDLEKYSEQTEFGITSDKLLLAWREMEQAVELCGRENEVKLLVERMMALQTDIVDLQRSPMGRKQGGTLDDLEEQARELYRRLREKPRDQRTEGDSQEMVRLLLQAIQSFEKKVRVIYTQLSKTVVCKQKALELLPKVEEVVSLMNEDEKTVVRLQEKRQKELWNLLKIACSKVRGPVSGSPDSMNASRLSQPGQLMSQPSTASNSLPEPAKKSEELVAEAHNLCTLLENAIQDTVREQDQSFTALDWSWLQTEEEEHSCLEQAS

[13] = Clearance in CD1 mouse at 10 mg/kg, iv; type: ADME, organism-based; set-up: dose 10 mg/kg, route intravenous; conditions: in vivo; method in brief: as §1
[14] = Cmax in CD1 mouse at 10 mg/kg, iv; type: ADME, organism-based; set-up: dose 10 mg/kg, route intravenous; conditions: in vivo; method in brief: as §1
[15] = biological target: T4, Tyrosine-protein kinase ZAP-70 (Homo sapiens, UniProt P43403); test: Inhibition of ZAP70
T4 sequence (P43403 whole entry): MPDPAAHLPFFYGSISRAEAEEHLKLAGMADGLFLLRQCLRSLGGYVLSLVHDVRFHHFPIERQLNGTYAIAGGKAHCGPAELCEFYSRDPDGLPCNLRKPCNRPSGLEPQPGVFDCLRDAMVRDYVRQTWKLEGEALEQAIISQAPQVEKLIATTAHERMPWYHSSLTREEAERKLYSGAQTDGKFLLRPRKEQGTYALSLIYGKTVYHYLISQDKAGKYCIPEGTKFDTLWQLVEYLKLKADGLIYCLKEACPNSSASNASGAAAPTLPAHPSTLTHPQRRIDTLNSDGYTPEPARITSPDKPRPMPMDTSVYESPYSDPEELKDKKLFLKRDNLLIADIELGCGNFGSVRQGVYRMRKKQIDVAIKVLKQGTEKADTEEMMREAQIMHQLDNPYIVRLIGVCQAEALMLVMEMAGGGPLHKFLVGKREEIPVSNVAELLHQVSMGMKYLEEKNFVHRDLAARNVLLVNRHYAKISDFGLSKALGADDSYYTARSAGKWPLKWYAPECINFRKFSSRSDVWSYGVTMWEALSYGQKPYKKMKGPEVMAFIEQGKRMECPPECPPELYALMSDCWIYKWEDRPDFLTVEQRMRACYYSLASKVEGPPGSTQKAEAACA

[16] = biological target: T5, 3-phosphoinositide-dependent protein kinase 1 (Homo sapiens, UniProt O15530); test: Inhibition of PDK1
T5 sequence (O15530 whole entry): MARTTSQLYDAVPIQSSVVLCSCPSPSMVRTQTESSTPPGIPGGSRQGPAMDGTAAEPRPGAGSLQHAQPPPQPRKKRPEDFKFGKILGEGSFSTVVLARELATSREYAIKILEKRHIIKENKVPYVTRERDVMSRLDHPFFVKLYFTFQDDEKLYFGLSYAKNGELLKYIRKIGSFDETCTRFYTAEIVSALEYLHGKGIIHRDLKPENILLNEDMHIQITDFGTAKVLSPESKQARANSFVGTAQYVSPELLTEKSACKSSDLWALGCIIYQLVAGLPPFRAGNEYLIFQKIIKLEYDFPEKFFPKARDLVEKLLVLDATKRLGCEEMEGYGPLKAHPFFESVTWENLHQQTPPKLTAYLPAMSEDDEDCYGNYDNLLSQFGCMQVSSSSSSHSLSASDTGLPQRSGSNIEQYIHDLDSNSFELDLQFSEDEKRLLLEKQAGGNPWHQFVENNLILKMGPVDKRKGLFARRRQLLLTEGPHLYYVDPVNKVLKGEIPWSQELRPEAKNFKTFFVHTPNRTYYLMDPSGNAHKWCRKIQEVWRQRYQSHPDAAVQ

[17] = Terminal half life in CD1 mouse at 10 mg/kg, iv; type: ADME, organism-based; set-up: dose 10 mg/kg, route intravenous; conditions: in vivo, read-out: beta t1/2 (converted); method in brief: as §1
Aurora kinase C = biological target: T6, Aurora kinase C (Homo sapiens, UniProt Q9UQB9); test: Inhibition of Aurora C kinase
T6 sequence (Q9UQB9 whole entry): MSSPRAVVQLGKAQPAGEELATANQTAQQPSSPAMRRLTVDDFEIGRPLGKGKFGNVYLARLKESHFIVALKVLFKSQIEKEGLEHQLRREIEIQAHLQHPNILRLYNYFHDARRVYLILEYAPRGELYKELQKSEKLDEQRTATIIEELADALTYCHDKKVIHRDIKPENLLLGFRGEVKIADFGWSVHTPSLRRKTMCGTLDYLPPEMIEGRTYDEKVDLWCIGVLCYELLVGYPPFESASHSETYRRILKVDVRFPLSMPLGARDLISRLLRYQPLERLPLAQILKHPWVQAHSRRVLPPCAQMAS

Sequence of Aurora kinase B (Q96GD4 whole entry): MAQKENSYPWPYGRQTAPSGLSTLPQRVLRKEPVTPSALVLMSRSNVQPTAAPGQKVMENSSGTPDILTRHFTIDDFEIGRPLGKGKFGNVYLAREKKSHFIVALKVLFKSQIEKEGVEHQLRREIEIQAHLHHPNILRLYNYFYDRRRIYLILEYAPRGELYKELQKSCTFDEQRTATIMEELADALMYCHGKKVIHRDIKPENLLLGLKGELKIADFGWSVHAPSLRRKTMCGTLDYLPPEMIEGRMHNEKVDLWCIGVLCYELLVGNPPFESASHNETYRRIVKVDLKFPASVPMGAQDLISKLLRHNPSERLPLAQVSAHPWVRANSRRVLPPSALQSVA
Sequence of Vascular endothelial growth factor receptor 3 (P35916 whole entry): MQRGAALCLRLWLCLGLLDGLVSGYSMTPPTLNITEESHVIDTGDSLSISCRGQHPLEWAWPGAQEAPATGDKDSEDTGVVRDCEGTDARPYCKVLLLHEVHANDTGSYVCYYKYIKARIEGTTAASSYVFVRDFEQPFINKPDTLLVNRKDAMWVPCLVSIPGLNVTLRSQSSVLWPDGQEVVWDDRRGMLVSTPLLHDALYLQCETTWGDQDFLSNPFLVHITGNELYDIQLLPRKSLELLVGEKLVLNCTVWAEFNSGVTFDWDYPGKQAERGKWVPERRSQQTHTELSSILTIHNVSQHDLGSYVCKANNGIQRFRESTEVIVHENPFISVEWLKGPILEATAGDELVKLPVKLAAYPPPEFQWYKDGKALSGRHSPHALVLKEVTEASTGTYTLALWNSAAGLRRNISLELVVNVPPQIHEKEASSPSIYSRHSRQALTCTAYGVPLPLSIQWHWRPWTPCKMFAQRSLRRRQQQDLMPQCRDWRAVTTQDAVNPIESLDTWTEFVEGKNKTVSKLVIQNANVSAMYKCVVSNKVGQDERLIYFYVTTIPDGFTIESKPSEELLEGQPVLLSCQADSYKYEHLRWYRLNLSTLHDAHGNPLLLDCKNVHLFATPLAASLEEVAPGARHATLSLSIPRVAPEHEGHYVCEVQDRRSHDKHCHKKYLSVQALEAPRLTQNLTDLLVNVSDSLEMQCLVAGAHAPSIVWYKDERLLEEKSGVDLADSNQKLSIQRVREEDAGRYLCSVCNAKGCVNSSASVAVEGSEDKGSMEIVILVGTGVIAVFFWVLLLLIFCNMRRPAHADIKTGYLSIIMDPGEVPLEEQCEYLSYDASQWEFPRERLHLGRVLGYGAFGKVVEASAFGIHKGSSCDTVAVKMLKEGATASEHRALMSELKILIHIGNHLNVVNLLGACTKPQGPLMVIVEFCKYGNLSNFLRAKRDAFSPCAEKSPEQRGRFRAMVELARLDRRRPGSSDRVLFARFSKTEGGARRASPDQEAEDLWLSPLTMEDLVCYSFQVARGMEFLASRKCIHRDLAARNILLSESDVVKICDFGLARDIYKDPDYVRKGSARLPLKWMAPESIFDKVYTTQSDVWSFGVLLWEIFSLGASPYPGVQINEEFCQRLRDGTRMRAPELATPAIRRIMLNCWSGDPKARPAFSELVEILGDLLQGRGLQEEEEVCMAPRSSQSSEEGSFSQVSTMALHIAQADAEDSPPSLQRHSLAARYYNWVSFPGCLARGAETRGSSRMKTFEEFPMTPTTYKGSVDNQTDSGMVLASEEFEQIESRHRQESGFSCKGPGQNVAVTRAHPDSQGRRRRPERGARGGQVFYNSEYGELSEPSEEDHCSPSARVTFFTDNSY
Sequence of Serine/threonine-protein kinase NIM1 (Q8IY84 whole entry): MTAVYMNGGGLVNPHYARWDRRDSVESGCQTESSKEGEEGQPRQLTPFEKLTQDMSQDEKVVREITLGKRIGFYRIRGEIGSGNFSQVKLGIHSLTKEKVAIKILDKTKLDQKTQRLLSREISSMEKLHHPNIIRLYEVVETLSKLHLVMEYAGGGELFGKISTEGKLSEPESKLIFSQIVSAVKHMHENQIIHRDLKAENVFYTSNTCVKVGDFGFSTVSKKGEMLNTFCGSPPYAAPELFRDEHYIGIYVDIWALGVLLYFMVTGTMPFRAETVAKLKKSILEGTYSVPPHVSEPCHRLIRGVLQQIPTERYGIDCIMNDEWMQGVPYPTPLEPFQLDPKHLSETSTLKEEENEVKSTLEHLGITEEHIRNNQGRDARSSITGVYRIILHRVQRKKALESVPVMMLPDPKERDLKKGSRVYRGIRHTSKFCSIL

| SMILES | pEC50 (HCT-116 [1]) | pIC50 (HCT-116 [2]) | pIC50 (Aurora kinase A) | pIC50 (Aurora kinase B) | also measured |
| --- | --- | --- | --- | --- | --- |
| CN1CCN(c2ccc(C(=O)Nc3n[nH]c4c3CN(C(=O)Cc3ccccc3)C4)cc2)CC1 | 6.30 | 6.66 | 6.89 |  |  |
| C[C@H](C(=O)N1Cc2n[nH]c(NC(=O)c3ccc(N4CCN(C)CC4)cc3)c2C1)c1ccccc1 |  |  | 6.34 | 5.92 |  |
| CN1CCN(c2ccc(C(=O)Nc3n[nH]c4c3CN(C(=O)[C@H](F)c3ccccc3)C4)cc2)CC1 | 6.96 | 7.30 | 8.05 | 6.52 |  |
| CN1CCN(c2ccc(C(=O)Nc3n[nH]c4c3CN(C(=O)[C@H](O)c3ccccc3)C4)cc2)CC1 | < 6.70 | 7.01 | 8.22 | 7.32 |  |
| C[C@@H](C(=O)N1Cc2[nH]nc(NC(=O)c3ccc(N4CCN(C)CC4)cc3)c2C1)c1ccccc1 | 7.00 | 7.68 | 7.62 | 7.00 |  |
| CO[C@@H](C(=O)N1Cc2n[nH]c(NC(=O)c3ccc(N4CCN(C)CC4)cc3)c2C1)c1ccccc1.Cl |  |  |  |  | solubility [3]: > 15 mg/mL |
| CO[C@@H](C(=O)N1Cc2[nH]nc(NC(=O)c3ccc(N4CCN(C)CC4)cc3)c2C1)c1ccccc1 [DANUSERTIB] | 7.10 | 7.51 |  |  | pIC50 (HeLa): 6.85; pIC50 (MCF7): 7.10; Activity (HL-60 [4]): 16%; TGI (HL-60 [5]): 98%; Activity (HCT-116 [6]): Active; pIC50 (A2780): 7.55 |
| CO[C@@H](C(=O)N1Cc2n[nH]c(NC(=O)c3ccc(N4CCN(C)CC4)cc3)c2C1)c1ccccc1 [DANUSERTIB] |  |  |  |  | pIC50 [7]: < 5.00; pIC50 [8]: < 5.00; Vd [9]: 3.7 L/kg; pIC50 [10]: 6.79; AUC [11]: 6.5 µM·h; pIC50 [12]: < 5.00; clearance [13]: 60 mL/min/kg; Cmax [14]: 9.6 µM; pIC50 [15]: < 5.00; pIC50 [16]: < 5.00; half-life [17]: 1.4 h; pIC50 (Aurora kinase C): 7.21 |
